The structures appear in SMILES notation. Converted amounts (≈) assume the structure as drawn. Where only a bound is given, the exact number is not on record here.

The values below come from ChEMBL document CHEMBL4033777, “Next-Generation Hypoxic Cell Radiosensitizers: Nitroimidazole Alkylsulfonamides” (J Med Chem, 2018).

The test system of data set [1] is HCT-116. In words: Cytotoxicity against human HCT116 cells incubated for 4 hrs under anaerobic condition measured after 5 days by sulforhodamine B assay. Type of data set: functional, cell-based. The method, boiled down:
(§1)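 STR-authenticated, mycoplasma-free HCT116 cells in αMEM + 5% FCS were seeded at 700 cells/well and allowed 2 h to attach. Drug was added from DMSO stocks (<1% DMSO) in serial 3-fold dilutions for 4 h, oxic or anoxic (Pd-catalyst anaerobic chamber, medium pre-equilibrated ≥3 days). After washing, cells regrew for 5 days before SRB staining and IC50 determination.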
(The SRB assay estimates cell density from bound dye.)

Data set [2] deals with HCT-116. In words: Hypoxic cytotoxicity ratio of IC50 for human HCT116 cells under oxic condition to IC50 for human HCT116 cells under anoxic condition. The procedure, abridged: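 HCT116 cells, 700 per well and attached 2 h, got a 4 h exposure to 3-fold serial dilutions (<1% DMSO) under air or in a Pd-catalyst anaerobic chamber with pre-equilibrated medium. Cells were washed, regrown 5 days, and stained with sulforhodamine B to give IC50. HCR = oxic IC50 / anoxic IC50.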

In data set [3] the test system is HCT-116. In words: Hypoxia radiosensitization activity in human HCT116 cells assessed as survival ratio by measuring ratio of cell survival with 15 Gy radiation in absence to presence of compound at anoxic IC50 preincubated for 1 hr followed by 15 Gy irradiation measured after 10 days by methylene blue staining-based cell counting method. Type of data set: functional. The procedure, abridged: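 Anoxic HCT116 cells were seeded at 10^5/well and treated at the anoxic IC50 concentration for 1 h at room temperature. They were irradiated with 15 Gy (60Co, ~2 Gy/min) in a sealed steel box, then plated clonogenically. Colonies of >50 cells were counted […]. SR15 = survival with radiation / survival with drug + radiation.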

Data set [4] relates to HCT-116. In words: Hypoxia radiosensitization activity in human HCT116 cells assessed as sensitizer enhancement ratio by measuring ratio of radiation dose for 1% survival in absence to presence of compound at 2.1 mM preincubated for 1 hr followed by irradiation measured after 10 days by methylene blue staining-based cell counting method. The class given is functional.
The subject of data set [5] is HCT-116. In words: Hypoxia radiosensitization activity in human HCT116 cells assessed as sensitizer enhancement ratio by measuring ratio of radiation dose for 1% survival in absence to presence of compound at 2.1 mM preincubated for 1 hr followed by irradiation measured after 10 days by methylene blue staining-based cell counting method relative to misonidazole. The class given is functional.

For data set [6], the system named is HCT-116. In words: Hypoxia radiosensitization activity in human HCT116 cells assessed as survival ratio by measuring ratio of cell survival with radiation in absence to presence of compound at 2.1 mM preincubated for 1 hr followed by 6 to 29 Gy irradiation measured after 10 days by methylene blue staining-based cell counting method. Type of data set: functional.

Data set [7] has as its system HCT-116. In words: Cytotoxicity against human HCT116 cells at anoxic IC50 incubated for 1 hr at 21 degC by clonogenic survival assay. To be noted: hct-116, 1 h.
Data set [8] in a line: Solubility of the compound in alphaMEM containing 5% FCS and 1% DMSO by HPLC analysis. Type of data set: physicochemical. The procedure, abridged:
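Saturated drug solutions were incubated at 37 °C in αMEM with 5% FCS and 1% DMSO. Dissolved drug was quantified by HPLC.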

Data set [9] deals with HCT-116. In words: Hypoxia radiosensitization activity in human HCT116 cells assessed as sensitizer enhancement ratio by measuring ratio of radiation dose for 1% survival in absence to presence of compound at 0.68 mM preincubated for 1 hr followed by irradiation measured after 10 days by methylene blue staining-based cell counting method. Type of data set: functional.
The subject of data set [10] is HCT-116. In words: Hypoxia radiosensitization activity in human HCT116 cells assessed as sensitizer enhancement ratio by measuring ratio of radiation dose for 1% survival in absence to presence of compound at 0.68 mM preincubated for 1 hr followed by irradiation measured after 10 days by methylene blue staining-based cell counting method relative to misonidazole. Type of data set: functional.

Data set [11] concerns HCT-116. The data set is described as follows: Hypoxia radiosensitization activity in human HCT116 cells assessed as survival ratio by measuring ratio of cell survival with radiation in absence to presence of compound at 0.68 mM preincubated for 1 hr followed by 6 to 29 Gy irradiation measured after 10 days by methylene blue staining-based cell counting method. The class given is functional.

The test system of data set [12] is HCT-116. The data set is described as follows: Hypoxia radiosensitization activity in human HCT116 cells assessed as survival ratio by measuring ratio of cell survival with radiation in absence to presence of compound at 0.68 mM preincubated for 1 hr followed by 6 to 29 Gy irradiation measured after 10 days by methylene blue staining-based cell counting method relative to misonidazole. The class given is functional.

In data set [13] the test system is HCT-116. In words: Hypoxia radiosensitization activity in human HCT116 cells assessed as sensitizer enhancement ratio by measuring ratio of radiation dose for 1% survival in absence to presence of compound at 0.08 mM preincubated for 1 hr followed by irradiation measured after 10 days by methylene blue staining-based cell counting method. Type of data set: functional.

For data set [14], the system named is HCT-116. In words: Hypoxia radiosensitization activity in human HCT116 cells assessed as sensitizer enhancement ratio by measuring ratio of radiation dose for 1% survival in absence to presence of compound at 0.08 mM preincubated for 1 hr followed by irradiation measured after 10 days by methylene blue staining-based cell counting method relative to misonidazole. The class given is functional.

Data set [15] concerns HCT-116. In words: Hypoxia radiosensitization activity in human HCT116 cells assessed as survival ratio by measuring ratio of cell survival with radiation in absence to presence of compound at 0.08 mM preincubated for 1 hr followed by 6 to 29 Gy irradiation measured after 10 days by methylene blue staining-based cell counting method. The class given is functional.
The test system of data set [16] is HCT-116. In words: Hypoxia radiosensitization activity in human HCT116 cells assessed as survival ratio by measuring ratio of cell survival with radiation in absence to presence of compound at 0.08 mM preincubated for 1 hr followed by 6 to 29 Gy irradiation measured after 10 days by methylene blue staining-based cell counting method relative to misonidazole. The class given is functional.

The test system of data set [17] is HCT-116. The data set is described as follows: Cytotoxicity against human HCT116 cells incubated for 4 hrs under aerobic condition measured after 5 days by sulforhodamine B assay. The class given is cell-based. The procedure, abridged: as §1

For the molecule `O=[N+]([O-])c1cncn1CS(=O)(=O)NCCN1CCOCC1`, the IC50 (usually the concentration that inhibits the measured activity by half) in data set [1] worked out at 2100 µM. Also, the “Ratio IC50” value in [2] was determined as 1.4. Besides, the Ratio in data set [3] is listed as 60; in [4], 1.43; in [6] it was 8.2. In addition, the “fold change (FC)” value in data set [5] came to 1.01. In addition, the Activity entry in data set [7] is “Non-Toxic”.
Take `Cc1ncc([N+](=O)[O-])n1CCS(=O)(=O)N1CCC(N(C)C)CC1`: the concentration in solution in data set [8] (solubility) came to 46.5 mM (≈ 16.1 mg/mL). In addition, in data set [1], half-maximal inhibition (IC50) required 700 µM. Moreover, the “Ratio IC50” value in [2] is reported as 2.9. Besides, the Ratio in data set [3] is reported as 12; in data set [9], 1.67; in [11], 25. Besides, the “fold change (FC)” value in [10] came out at 1.15; in [12], 2.3. The Activity result in [7] is “Non-Toxic”.
For `Cc1ncc([N+](=O)[O-])n1CCS(=O)(=O)NCCO`, in [8], the solubility (as a rule, the concentration that dissolves in the medium under given conditions) is greater than 49.3 mM. In data set [1], this molecule returned an IC50 of 400 µM. In data set [2], the “Ratio IC50” value amounted to 1.3. Moreover, the results for the Ratio in data set [3], in [9] and in [11] were 3.4, 1.176 and 1.616, respectively. Moreover, the “fold change (FC)” value was 0.82 in [10] and 0.36 in data set [12]. In [7], the Activity result is recorded as “Non-Toxic”.
For the molecule `O=[N+]([O-])c1nccn1CS(=O)(=O)NCCN1CCOCC1`, in data set [8], the solubility turned out to be 450 mM (≈ 144 mg/mL). Besides, the IC50 in [1] was 80 µM; in data set [17], 380 to 4800 µM. Also, the “Ratio IC50” value in data set [2] stood at 50. In addition, the Ratio in [3] is 10.5; in [13], 1.28; in data set [15] it was 3.9. Also, the entries for the “fold change (FC)” value in data set [14] and in [16] were 0.89 and 0.51, respectively. In addition, the Activity result in [7] is “Non-Toxic”.
